Calls of active or inactive are those of the source. No cut-off for these calls is given here.
Columns and labels:
[1] = test system: HeLa; assay: Antiproliferative activity against human HeLa cells assessed as reduction in cell viability after 48 hrs by MTT assay; assay type: functional, cell-based
Outline: (§1)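 MTT assay. HeLa and U87 cells were grown in DMEM + 10% FBS, and MCF-7 cells in RPMI + 10% FBS. Cells were seeded at 4 × 10³/well, grown 24 h, then exposed to 0.001–100 μM for 48 h. 0.1% DMSO was the negative control and 1 μM PAO the positive control. Quadruplicate wells, ≥2 repeats.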

[2] = test system: MCF7; assay: Antiproliferative activity against human MCF7 cells assessed as reduction in cell viability after 48 hrs by MTT assay; assay type: functional, cell-based; settings: MCF7, 48 h; outline: as §1
[3] = Antiproliferative activity against human GBM 031810 cells assessed as reduction in cell viability after 48 hrs by MTT assay; assay type: functional; settings: GBM 031810, 48 h
Outline: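 Patient-derived glioblastoma neurosphere culture GBM 031810, kept in Neurobasal medium with B27, Glutamax, FGF-2 (20 ng/ml), EGF (20 ng/ml) and heparin; growth factors renewed twice weekly. GI50 is the average ± SD of three determinations.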

[4] = test system: U-87MG ATCC; assay: Antiproliferative activity against human U87 cells assessed as reduction in cell viability up to 100 uM after 48 hrs by MTT assay; assay type: functional, cell-based
Outline: (§2)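 Cells (U87 in DMEM, A549 in RPMI with 10% heat-inactivated FBS) were seeded at 4 × 10³/well, grown 24 h, then exposed to 0.001–100 μM compound (DMSO stocks) for 48 h at 37 °C, 5% CO₂. Quadruplicates, repeated at least twice; 0.1% DMSO negative control, 1 μM PAO positive control.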

[5] = test system: A549; assay: Antiproliferative activity against human A549 cells assessed as reduction in cell viability up to 100 uM after 48 hrs by MTT assay; assay type: functional, cell-based; outline: as §2
[6] = Cytotoxicity against human NHLF cells assessed as cell growth after 48 hrs by MTT assay; assay type: cell-based
Outline: (§3)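 Normal fibroblasts (NHDF, NHLF) were grown in FGM-2 medium at 37 °C, 5% CO2, seeded at 4 × 10³/well and grown 24 h. Controls were 0.1% DMSO and 1 μM PAO. Quadruplicate wells, repeated at least twice.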

[7] = test system: NHDF; assay: Cytotoxicity against human NHDF cells assessed as cell growth after 48 hrs by MTT assay; assay type: cell-based; outline: as §3
[8] = Antiproliferative activity against human U87 cells assessed as reduction in cell viability after 48 hrs by MTT assay; assay type: functional, U-87MG ATCC; settings: U-87 MG; outline: as §1
[9] = Antiproliferative activity against human U373 cells assessed as global growth ratio measured as cell growth at 25 uM after 24 hrs by Quantitative videomicroscopy relative to untreated control; assay type: functional, U-373MG ATCC; settings: in the assay text read “after 72 hrs” for “after 24 hrs”
Outline: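 U373 cells were grown in RPMI + 10% heat-inactivated FBS and followed by computer-assisted phase-contrast videomicroscopy with 25 μM compound. The global growth ratio is the mean cell count per image at 24, 48 or 72 h divided by the count at 0 h, then normalised to the same ratio in the untreated control.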

[10] = test system: U-87MG ATCC; assay: Redifferentiation of human U87 cells assessed as nonmalignant state resembling reactive astrocyte/phenotype at 7 uM after 3 days; assay type: functional, cell-based; settings: in the assay text read “33 days” for “3 days”
Outline: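 U87 cells were plated at 5 × 10⁴/well in DMEM/10% FBS. Next day they were re-fed and dosed at final concentrations between 15 and 5 μM, with medium not replaced afterwards. Morphology was followed for several weeks (33-day treatment shown at 7 μM) against untreated cells.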

SMILES | IC50 [1] [µM] | IC50 [2] [µM] | also measured
O=C(NO)C(c1ccc(Cl)c(Cl)c1)c1c(-c2ccc3ccccc3c2)[nH]c2ccccc12 (centres undefined) | 31.7 | 12.2 | –
Cn1nnc2c(C(N)=O)ncn2c1=O [TEMOZOLOMIDE] | – | – | GI50 [3]: > 1000 µM
N#CC(c1ccccc1)c1c(-c2ccc3ccccc3c2)[nH]c2ccccc12 (centres undefined) | 17.4 | 20.6 | –
Cn1c(-c2ccc3ccccc3c2)c(C(C(=O)NO)c2ccccc2)c2ccccc21 (centres undefined) | 19.7 | 10 | –
O=C(NO)C(c1ccccc1Br)c1c(-c2ccc3ccccc3c2)[nH]c2ccccc12 (centres undefined) | 13 | 2.7 | –
O=C(NO)C(c1ccccc1)c1c(-c2ccc3ccccc3c2)n(Cc2ccccc2)c2ccccc12 (centres undefined) | 5.4 | 5.5 | –
CCOc1ccc(C(C(=O)NO)c2c(-c3ccc4ccccc4c3)[nH]c3ccccc23)cc1 (centres undefined) | 17.3 | 8.5 | –
COc1ccc(-c2[nH]c3ccccc3c2C(C(=O)NO)c2ccccc2)cc1 (centres undefined) | > 50 | > 50 | –
Cn1c(-c2ccc3ccccc3c2)c(C(C(=O)NO)c2cccc(F)c2)c2ccccc21 (centres undefined) | 36.8 | 25.7 | –
Cn1c(-c2ccc3ccccc3c2)c(C(C(=O)NO)c2ccccc2Br)c2ccccc21 (centres undefined) | 24 | 11.2 | –
COc1ccc(C(C(=O)NO)c2c(-c3ccc4ccccc4c3)[nH]c3ccccc23)cc1OC (centres undefined) | 26.9 | 2.4 | –
O=C(NO)C(c1ccccc1)c1c(-c2cccc3ccccc23)[nH]c2ccccc12 (centres undefined) | 25.7 | 32 | –
O=C(NO)C(c1ccccc1Cl)c1c(-c2ccc3ccccc3c2)[nH]c2ccccc12 (centres undefined) | 31 | 4.9 | –
CC(=O)O[C@H]1C(=O)[C@@]2(C)[C@H]([C@H](OC(=O)c3ccccc3)[C@]3(O)C[C@H](OC(=O)[C@H](O)[C@@H](NC(=O)c4ccccc4)c4ccccc4)C(C)=C1C3(C)C)[C@]1(OC(C)=O)CO[C@@H]1C[C@@H]2O | – | – | Activity [4]: inactive; Activity [5]: inactive
COc1cc([C@@H]2c3cc4c(cc3[C@H](O)[C@H]3COC(=O)[C@H]23)OCO4)cc(OC)c1OC | – | – | Activity [4]: inactive; Activity [5]: inactive
CN(C)c1ccc(C(C(=O)NO)c2c(-c3ccc4ccccc4c3)[nH]c3ccccc23)cc1 (centres undefined) | 0.6 | 1.1 | Activity [6]: Non-toxic; GI50 [3]: 5.6 µM; Activity [7]: Non-toxic
Cc1[nH]c2ccccc2c1C(C(=O)NO)c1ccccc1 (centres undefined) | > 50 | > 50 | –
COc1ccc2[nH]c(-c3ccc4ccccc4c3)c(C(C(=O)NO)c3ccccc3)c2c1 (centres undefined) | > 50 | > 50 | –

SMILES | IC50 [1] [µM] | IC50 [2] [µM] | also measured
O=C(NO)C(c1ccccc1)c1c(-c2ccccc2)[nH]c2ccccc12 (centres undefined) | 23 | 31 | –
CCCCn1c(-c2ccc3ccccc3c2)c(C(C(=O)NO)c2ccc(C(C)C)cc2)c2ccccc21 (centres undefined) | 6.6 | 7.7 | –
O=C(NO)C(c1ccccc1)c1c(-c2ccccc2[N+](=O)[O-])[nH]c2ccccc12 (centres undefined) | > 50 | > 50 | –
NC(=O)C(c1ccccc1)c1c(-c2ccc3ccccc3c2)[nH]c2ccccc12 (centres undefined) | 9.3 | 11.6 | –
CC(C)c1ccc(C(C(=O)NO)c2c(-c3ccc4ccccc4c3)[nH]c3ccccc23)cc1 (centres undefined) | 0.68 | 1.4 | GI50 [8]: 5 µM; GI50 [3]: 3.4 µM
O=C(NO)C(c1ccc([N+](=O)[O-])cc1)c1c(-c2ccccc2)[nH]c2ccccc12 (centres undefined) | > 50 | > 50 | –
O=C(NO)C(c1ccc(F)cc1)c1c(-c2ccc3ccccc3c2)[nH]c2ccccc12 (centres undefined) | 18.2 | 6.3 | –
O=C(NO)C(c1ccccc1)c1c(-c2ccc3ccccc3c2)[nH]c2ccccc12 (centres undefined) | 3.6 | 3.4 | Activity [6]: Non-toxic; Activity [9]: 30%; GI50 [3]: 0.8 µM; Activity [10]: Active; Activity [7]: Non-toxic
Cc1ccc2[nH]c(-c3ccc4ccccc4c3)c(C(C(=O)NO)c3ccccc3)c2c1 (centres undefined) | > 50 | > 50 | –
Cc1ccc(C(C(=O)NO)c2c(-c3ccc4ccccc4c3)[nH]c3ccccc23)cc1C (centres undefined) | 2.7 | 2.5 | –
Cc1cccc(C(C(=O)NO)c2c(-c3ccc4ccccc4c3)[nH]c3ccccc23)c1 (centres undefined) | 6.9 | 7.4 | –
CCC(C)n1c(-c2ccc3ccccc3c2)c(C(C(=O)NO)c2ccccc2)c2ccccc21 (centres undefined) | 9.8 | 9.3 | –
O=C(NO)C(c1cccc(F)c1)c1c(-c2ccc3ccccc3c2)[nH]c2ccccc12 (centres undefined) | 32.9 | 20.4 | –
CCN(CC)c1ccc(C(C(=O)NO)c2c(-c3ccc4ccccc4c3)[nH]c3ccccc23)cc1 (centres undefined) | 4.1 | 7.9 | –
O=C(NO)C(c1ccc(OC(F)(F)F)cc1)c1c(-c2ccc3ccccc3c2)[nH]c2ccccc12 (centres undefined) | 27.4 | 10.2 | –
Cc1ccc(C(C(=O)NO)c2c(-c3ccc4ccccc4c3)[nH]c3ccccc23)cc1 (centres undefined) | 6.3 | 4.9 | –
CCCCn1c(-c2ccc3ccccc3c2)c(C(C(=O)NO)c2ccccc2)c2ccccc21 (centres undefined) | 5.6 | 7.8 | –
